Key:
Format in all cases: functional, cell-based
[1] = test system: P388; test: Anticancer activity against mouse P388 cells assessed as reduction in cell viability measured after 48 hrs by SRB assay; settings: P388, 48 h
Method in brief: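 Suspension cells seeded at 10^4 cells/well and exposed 48 h to compound at 0.1–50 μM, dissolved in DMSO (less than 0.05%). Ellipticine served as positive control. Then washed, TCA-fixed, stained with 0.4% SRB in 1% acetic acid. Protein-bound dye extracted and absorbance read at 515 nm; IC50 taken.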

[2] = test system: KB; test: Anticancer activity against human KB cells assessed as reduction in cell viability measured after 72 hrs by SRB assay
Method in brief: (§1)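 Adherent cells seeded at 10^4 cells/well and exposed 72 h to compound at 0.1–50 μM, dissolved in DMSO (less than 0.05%). Ellipticine served as positive control. Afterwards cells washed, fixed with TCA, stained with 0.4% SRB in 1% acetic acid. Bound dye extracted and OD read at 515 nm; IC50 derived.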

[3] = test system: HT-29; test: Anticancer activity against human HT-29 cells assessed as reduction in cell viability measured after 72 hrs by SRB assay; settings: HT-29, 72 h; method in brief: as §1
[4] = test system: MCF7; test: Anticancer activity against human MCF7 cells assessed as reduction in cell viability measured after 72 hrs by SRB assay; settings: MCF7, 72 h; method in brief: as §1
[5] = test system: A549; test: Anticancer activity against human A549 cells assessed as reduction in cell viability measured after 72 hrs by SRB assay; settings: A549, 72 h; method in brief: as §1
[6] = Anticancer activity against rat ASK cells assessed as reduction in cell viability measured after 72 hrs by SRB assay; method in brief: as §1
[7] = Anticancer activity against human KKU-M213 cells assessed as reduction in cell viability measured after 72 hrs by SRB assay; settings: KKU-M213, 72 h; method in brief: as §1
[8] = test system: HuCC-A1; test: Anticancer activity against human HuCCa1 cells assessed as reduction in cell viability measured after 72 hrs by SRB assay; settings: HuCC-A1, 72 h; method in brief: as §1
[9] = Anticancer activity against human KKU055 cells assessed as reduction in cell viability measured after 72 hrs by SRB assay; method in brief: as §1

Compound | IC50 [1] | IC50 [2] | IC50 [3] | IC50 [4] | IC50 [5] | IC50 [6] | IC50 [7] | IC50 [8] | IC50 [9]
C=C1CC[C@@H]2[C@](C)(COC(C)=O)[C@H](OC(C)=O)CC[C@@]2(C)[C@@H]1C[C@H](SC(=S)N(C)Cc1ccccc1)C1=CCOC1=O | 2.17 µM | 25.3 µM | 6.22 µM | 0.59 µM | 6.94 µM | 6.92 µM | 4.83 µM | 8.63 µM | 1.36 µM
C=C1CC[C@@H]2[C@](C)(COC(C)=O)[C@H](OC(C)=O)CC[C@@]2(C)[C@@H]1C[C@H](SC(=S)N1CCN(C(c2ccccc2)c2ccccc2)CC1)C1=CCOC1=O | 36.5 µM | > 50 µM | > 50 µM | 42.3 µM | > 50 µM | > 50 µM | > 50 µM | > 50 µM | > 50 µM
C=C1CC[C@@H]2[C@](C)(COC(C)=O)[C@H](OC(C)=O)CC[C@@]2(C)[C@@H]1C[C@H](SC(=S)N1CCN(Cc2ccc(Cl)cc2)CC1)C1=CCOC1=O | 4.8 µM | > 50 µM | 13.7 µM | 5.56 µM | 32.8 µM | 26.2 µM | 6.76 µM | 21.6 µM | 6.22 µM
C=C1CC[C@@H]2[C@](C)(COC(C)=O)[C@H](OC(C)=O)CC[C@@]2(C)[C@@H]1C[C@H](SC(=S)N(Cc1ccccc1)Cc1ccccc1)C1=CCOC1=O | 4.94 µM | 8.66 µM | 6.54 µM | 4.76 µM | 22.9 µM | 7.22 µM | 5.67 µM | 7.64 µM | 6.02 µM
C=C1CC[C@@H]2[C@](C)(COC(C)=O)[C@H](OC(C)=O)CC[C@@]2(C)[C@@H]1C[C@H](SC(=S)N1CCN(C(=O)C2COc3ccccc3O2)CC1)C1=CCOC1=O (stereo partly drawn) | 3.4 µM | 22.7 µM | 9.18 µM | 3.92 µM | 23.4 µM | 25.5 µM | 6.16 µM | 17.3 µM | 5.59 µM
C=C1CC[C@@H]2[C@](C)(COC(C)=O)[C@H](OC(C)=O)CC[C@@]2(C)[C@@H]1C[C@H](SC(=S)N1CCN(c2ccccc2F)CC1)C1=CCOC1=O | 5.74 µM | 18.9 µM | 7.06 µM | 6.05 µM | 27.9 µM | 9.53 µM | 5.22 µM | 8.63 µM | 9.39 µM
C=C1CC[C@@H]2[C@](C)(COC(C)=O)[C@H](OC(C)=O)CC[C@@]2(C)[C@@H]1C[C@H](SC(=S)N1CCc2ccccc2C1c1ccccc1)C1=CCOC1=O (stereo partly drawn) | 5.33 µM | 18.1 µM | 9.63 µM | 5.6 µM | 29.8 µM | 23.4 µM | 6.81 µM | 9.39 µM | 6.44 µM
C=C1CC[C@@H]2[C@](C)(COC(C)=O)[C@H](OC(C)=O)CC[C@@]2(C)[C@@H]1C[C@H](SC(=S)N(C)Cc1ccc(F)cc1)C1=CCOC1=O | 3.59 µM | 25.7 µM | 6.14 µM | 0.68 µM | 11.6 µM | 16.9 µM | 5.15 µM | 7.78 µM | 3.04 µM
C=C1CC[C@@H]2[C@](C)(COC(C)=O)[C@H](OC(C)=O)CC[C@@]2(C)[C@@H]1C[C@H](SC(=S)N1CCN(c2ncccn2)CC1)C1=CCOC1=O | 4.31 µM | 6.92 µM | 4.53 µM | 0.84 µM | 18 µM | 7.2 µM | 5.3 µM | 5.73 µM | 5.3 µM
C=C1CC[C@@H]2[C@](C)(COC(C)=O)[C@H](OC(C)=O)CC[C@@]2(C)[C@@H]1C[C@H](SC(=S)N(CC)Cc1ccncc1)C1=CCOC1=O | 5.85 µM | 17.1 µM | 4.29 µM | 2.48 µM | 9.42 µM | 18 µM | 5.66 µM | 7.07 µM | 4.05 µM
C=C1CC[C@@H]2[C@](C)(CO)[C@H](O)CC[C@@]2(C)[C@@H]1C/C=C1/C(=O)OC[C@H]1O [ANDROGRAPHOLIDE] | 6.52 µM | 31.7 µM | 8.91 µM | 8.48 µM | 32 µM | 34.8 µM | 9.36 µM | 23.6 µM | 17.7 µM
Cc1c2ccncc2c(C)c2c1[nH]c1ccccc12 [ELLIPTECINE] | 1.79 µM | 1.92 µM | 2.16 µM | 1.79 µM | 2.25 µM | 2.19 µM | 1.81 µM | 2.43 µM | 2.43 µM

Source: ChEMBL document CHEMBL4622915, “Design and synthesis of C-12 dithiocarbamate andrographolide analogues as an anticancer agent” (Bioorg Med Chem Lett, 2020)
